According to ChEMBL document CHEMBL1687928, “Discovery, optimization, and pharmacological characterization of novel heteroaroylphenylureas antagonists of C-C chemokine ligand 2 function” (J Med Chem, 2011):
The source made the active and inactive calls. The calls are words filed in the database; no cut-off is given here.

Legend:
[1] = molecular target: C-C chemokine receptor type 2 (Homo sapiens) (UniProt P41597); type: cell-based; conditions: HEK293
[2] = molecular target: C-C chemokine receptor type 2 (Homo sapiens) (UniProt P41597); experiment: Antagonist activity at CCR2 in human THP1 cells assessed as inhibition of CCL2-induced calcium flux; type: functional, cell-based; conditions: THP-1
Summary of the method: (§1)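 THP-1 cells in serum-free RPMI 1640 were loaded with 3 μM Fluo-3AM plus 0.1% F127 for 30 min at 37 °C. After washing, cells were resuspended at 5 × 10^6 cells/mL and kept at room temperature. They were pretreated 30 min with compound or DMSO, then stimulated with 100 ng/mL hCCL2. Fluorescence was read by flow cytometry at baseline for 15 s, then from 20 to 120 s. Inhibition is given as % of DMSO control.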

[3] = molecular target: C-C chemokine receptor type 2 (Homo sapiens) (UniProt P41597); experiment: Antagonist activity at CCR2 in human THP1 cells assessed as inhibition of CCL2-induced calcium flux at 50 uM; type: functional, cell-based; conditions: THP-1; summary of the method: as §1
THP-1 = experiment: Cytotoxicity against human THP1 cells; type: cell-based
[4] = molecular target: C-C chemokine receptor type 2 (Homo sapiens) (UniProt P41597); type: cell-based; conditions: THP-1

Sequence of C-C chemokine receptor type 2 (Homo sapiens) (P41597 whole entry, looked up): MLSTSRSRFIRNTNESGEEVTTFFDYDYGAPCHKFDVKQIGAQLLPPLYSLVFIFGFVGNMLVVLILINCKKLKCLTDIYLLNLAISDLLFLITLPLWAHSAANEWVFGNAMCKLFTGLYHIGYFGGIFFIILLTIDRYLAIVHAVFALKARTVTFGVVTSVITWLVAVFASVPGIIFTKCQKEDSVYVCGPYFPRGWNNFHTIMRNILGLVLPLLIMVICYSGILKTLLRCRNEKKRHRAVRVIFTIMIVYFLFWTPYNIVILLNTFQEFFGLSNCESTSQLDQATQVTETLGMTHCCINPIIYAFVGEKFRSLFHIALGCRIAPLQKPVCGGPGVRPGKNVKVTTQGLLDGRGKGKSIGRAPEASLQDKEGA

## O=C(NC(=O)c1ccc2c(c1)OCO2)Nc1ccc(O)c(Cl)c1
[1]
  Activity: inactive
[2]
  Activity: Dose-dependent effect
[3]
  Activity: Active
THP-1
  CC50: > 50 µM
[4]
  Activity: inactive
